# KCNQ1 pot = potentiates or activates the human KCNQ1 potassium channel. CHO-K1 KCNQ1, thallium flux FluxOR fluorescence; hits give high values. B-score at 10 µM. P51787. actives 0.35% (n = 310,000);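 active = fluorescence ratio B-score, a plate-corrected score, at least three library SD, with initial intensity B-score within 5 SD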
#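 Assay system: CHO-K1 cells stably expressing KCNQ1; Medium: assay buffer with matched DMSO; Also added: K+/Tl+ depolarizing stimulus; Dosing: single dose; Timing: dye 90 min, compound 20 min, room temperature; Measured by: kinetic FluxOR thallium fluorescence, 10-s 1-Hz baseline, 110-s post-stimulus read; Read-out: peak-minus-minimum fluorescence over initial fluorescence, negative-control normalized, B-scored.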
# KCNK9 inh = blocks the human KCNK9 two-pore domain potassium channel; B-score at 10 µM; Q9NPC2; HEK293 KCNK9, FluxOR thallium flux fluorescence; hits give low values; actives 1.2% (n = 310,000); AID 488922;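 active = ratio B-score over 3 SD below the library mean, with starting fluorescence within 5 SD of its mean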;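 also: negative B-score means less thallium flux so channel inhibition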
# Kir21 block = Kir2.1 (mouse) channel inhibition; HEK293-Kir2.1, FluxOR thallium flux fluorescence; hits give low values; B-score at 10 µM; actives 0.85% (n = 310,000); AID 1672;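 active = fluorescence ratio B-score at or below minus 3 SD of library scores, with starting-brightness B-score within 2 SD, cut at about -4.2 in these data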;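 also: channel flux triggered by added potassium and thallium sulfate stimulus; B-score of peak minus minimum fluorescence over baseline after thallium stimulus; more negative B-score means stronger Kir2.1 block with less thallium influx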
# KCNK3 inh = human KCNK3 channel inhibition, primary screen | O14649 | CHO-KCNK3 thallium flux, FluxOR fluorescence; hits give low values | B-score at 10 µM | actives 0.84% (n = 340,000) | AID 602410;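 active = B-score under library mean minus 4 SD, starting fluorescence ratio at most library mean plus 5 SD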;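 also: more negative B-score means stronger inhibition of thallium flux through KCNK3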
# hERG rescue = shields human hERG channel from block by proarrhythmic agents; CHO-hERG, FluxOR thallium flux, dofetilide IC70 present; activation (rescue from dofetilide block), less the hit threshold, % at 10 µM; actives 0.51% (n = 310,000); AID 1511;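 active = activation above the mean of controls blocked by dofetilide plus 5 SD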;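 also: thallium influx through hERG after potassium depolarization seen as dye fluorescence rise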
# Target sequence (Q12809 whole entry, looked up): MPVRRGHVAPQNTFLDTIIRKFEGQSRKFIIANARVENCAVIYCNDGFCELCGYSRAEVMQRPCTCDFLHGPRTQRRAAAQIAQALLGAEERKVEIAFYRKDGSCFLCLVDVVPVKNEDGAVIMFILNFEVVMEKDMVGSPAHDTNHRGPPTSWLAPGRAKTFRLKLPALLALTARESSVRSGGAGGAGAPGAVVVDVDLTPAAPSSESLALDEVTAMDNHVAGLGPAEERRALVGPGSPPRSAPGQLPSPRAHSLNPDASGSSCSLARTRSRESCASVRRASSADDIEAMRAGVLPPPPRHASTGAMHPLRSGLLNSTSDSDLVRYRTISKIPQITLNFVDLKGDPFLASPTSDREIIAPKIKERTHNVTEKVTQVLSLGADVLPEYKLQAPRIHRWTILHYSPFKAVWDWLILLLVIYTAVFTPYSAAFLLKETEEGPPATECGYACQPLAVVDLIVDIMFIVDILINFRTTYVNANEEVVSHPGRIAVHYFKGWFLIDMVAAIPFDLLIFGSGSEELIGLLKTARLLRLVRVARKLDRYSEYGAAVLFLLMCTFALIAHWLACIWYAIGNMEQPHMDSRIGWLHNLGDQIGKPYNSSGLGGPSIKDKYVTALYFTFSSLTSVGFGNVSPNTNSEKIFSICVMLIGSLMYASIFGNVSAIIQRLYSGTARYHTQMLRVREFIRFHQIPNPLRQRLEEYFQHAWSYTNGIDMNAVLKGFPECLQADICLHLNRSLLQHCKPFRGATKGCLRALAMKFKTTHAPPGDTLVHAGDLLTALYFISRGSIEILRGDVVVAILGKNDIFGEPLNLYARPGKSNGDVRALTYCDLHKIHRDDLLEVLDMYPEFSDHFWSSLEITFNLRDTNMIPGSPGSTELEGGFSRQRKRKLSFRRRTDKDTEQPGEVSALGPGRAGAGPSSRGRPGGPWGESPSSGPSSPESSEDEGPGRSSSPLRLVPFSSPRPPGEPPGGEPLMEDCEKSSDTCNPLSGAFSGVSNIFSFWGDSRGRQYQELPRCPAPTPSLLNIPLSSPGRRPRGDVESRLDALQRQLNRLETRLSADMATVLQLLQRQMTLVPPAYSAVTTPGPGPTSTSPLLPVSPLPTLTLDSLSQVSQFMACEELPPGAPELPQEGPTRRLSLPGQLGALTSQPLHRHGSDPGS
# KCNQ1 inh = human KCNQ1 channel inhibition | P51787 | CHO-K1 KCNQ1, FluxOR thallium flux fluorescence; hits give high values | B-score at 10 µM | actives 1.3% (n = 310,000) | AID 2642;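 active = compounds whose thallium flux B-score, printed positive for inhibition, exceeds three library SD while starting fluorescence stays within three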;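 also: channel opened by potassium depolarization with thallium stimulus after 20 min compound exposure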
# Numbers without * were called inactive; i = inactive; / = not tested or not shown. Most compounds without a hit are left out; they make up all but 3.7% or so of the library.
SMILES,KCNQ1 pot,KCNK9 inh,Kir21 block,KCNK3 inh,hERG rescue,KCNQ1 inh
CCc1ccc(-c2nc(SCC(=O)N(C)C3CCS(=O)(=O)C3)n[nH]2)cc1 (stereo not drawn),i,i,-0.33,i,-11.7,i
COC(=O)/C=C1\OC(c2ccccc2)=CC1=O,i,i,-10.4*,/,-34.2,8*
O=C(O)CCc1cc(I)c(Oc2ccc(O)c(I)c2)c(I)c1,49*,i,-0.74,/,29.0*,i
CCn1c(O)c(N=NC(=O)CNC(=O)c2ccccc2F)c2ccccc21,i,i,0.05,i,-3.7,i
Cc1ccc(S(=O)(=O)N2CCN(C(=O)COC(=O)COc3ccc(Cl)cc3C)CC2)c(C)c1,/,/,/,i,/,/
CC(C)CN=Cc1c(O)c([N+](=O)[O-])cc2oc3c(c12)CCCC3,15*,i,1.19,i,-4.9,i
CCC(=O)Nc1cccc(C2=NOC3(C2)C[C@H](C(N)=O)N(C(=O)CC#N)C3)c1 (stereo partly drawn),i,i,-0.02,i,6.2*,i
O=C1/C(=C/c2ccccc2)CCc2ccc(Cl)nc21,/,/,/,i,/,/
CC(C)(C)OC(=O)C[C@H]1C/C=C\C[C@H](CC(=O)N[C@H](CO)Cc2ccccc2)C(=O)N2CCC[C@@H]2COC1=O,/,/,/,i,/,/
O=C(c1ccc(C(F)(F)F)cc1)N1CCC(=O)N(C(COCc2ccccc2)Cc2ccccc2)CC1 (stereo not drawn),i,i,-2,i,-7.7,i
CC(=O)NCCNC(=O)c1cccc(NS(=O)(=O)c2ccc3c(c2)OCCO3)c1,i,i,1.36,i,-7.5,i
CC(C)CCn1c(=S)[nH]c2ncccc2c1=O,10*,i,1.68,i,9.9*,i
CC(C)OC(=O)c1c2nc3ccccc3nc2n2c1[nH]c(=O)c1ccccc12,81*,i,-0.06,/,42.6*,i
COc1ccc2ccccc2c1CNC(C)CCc1ccccc1 (stereo not drawn),i,i,-7.74*,i,-7.5,i
Cc1sc(NC(=O)c2ccco2)c(C(c2ccccc2)N2CCC(C)CC2)c1C (stereo not drawn),i,-6.99*,-0.67,i,-12.7,i
O=C1COc2ccc(C(=O)COC(=O)CNC(=O)C3CCCCC3)cc2N1,i,i,1.64,i,-19.9,i
Fc1ccccc1CNCCC(Cc1ccccc1)c1ccc2c(c1)OCO2 (stereo not drawn),i,i,-8.73*,i,-20.9,i
O=Cc1c(-c2ccc(Cl)cc2)oc2ccc(O)cc12,i,i,-0.33,i,-5.0,i
COc1ccc(CNS(=O)(=O)NCc2ccccc2)cc1,i,i,-0.04,i,-5.9,i
CC1CCN(c2c(NCC3CCC(C(=O)NCCC4=CCCCC4)CC3)c(=O)c2=O)CC1 (stereo not drawn),i,i,0.72,i,-8.7,i
COc1ccc(-c2ccc(/C=N/N3C(=O)C4C5C=CC(C6CC56)C4C3=O)o2)c([N+](=O)[O-])c1 (stereo not drawn),i,i,1.45,i,-15.8,i
Oc1ccc(CNc2ccccc2F)c2cccnc12,i,i,-0.55,i,-10.9,7*
O=[N+]([O-])c1cccc(-c2nnc(-c3ccccc3F)o2)c1,i,i,2.97,i,-6.3,i
COC1(OC)C(/C=C/c2ccc(Cl)cc2)C(C#N)(C#N)C1(OC)OC (stereo not drawn),i,i,-0.62,i,-4.8,10*
CCCn1nc(NC(=O)c2cccs2)c2cc3cc(C)ccc3nc21,i,-7.07*,0.46,i,-19.0,i
SMILES,KCNQ1 pot,KCNK9 inh,Kir21 block,KCNK3 inh,hERG rescue,KCNQ1 inh
Cc1ccc(/C=C/c2nnc(-c3ccc(C)cc3)o2)cc1,i,i,-1.2,i,-8.3,i
N#C/C(=C(/O)c1ccc2c(c1)OCO2)c1nc2cc(C(F)(F)F)ccc2s1,i,i,-2.16,i,-7.6,11*
O=C(CNc1cccc([N+](=O)[O-])c1)N/N=C/c1ccc(F)cc1,i,i,-1.59,i,9.9*,i
Cc1cccc(C(=O)CC(=O)c2cc(Cl)ccc2O)c1,i,i,-0.19,i,8.8*,i
C=C1c2ccccc2S(=O)(=O)N(Cc2ccccc2)C1COCc1ccccc1 (stereo not drawn),i,-6.88*,0.53,i,-7.4,i
CC(=O)c1ccc(-c2ccc(C(=O)N3CCC(C(N)=O)CC3)o2)cc1,i,i,1.59,i,-7.0,i
CC(C)Cn1c(SCC(=O)Nc2cccnc2Cl)nnc1-c1ccco1,/,/,/,i,/,/
Cc1ccsc1CNC12CC3CC(CC(C3)C1)C2,i,i,-2,i,-20.1,i
CC(Oc1cccc(Cl)c1)C(=O)NCCCCc1ccccc1 (stereo not drawn),i,i,-5.5*,i,-5.0,i
CC(=O)N(C)c1ccc(NC(=O)C(Sc2ccccc2)c2ccccc2)cc1 (stereo not drawn),i,i,-1.21,i,-9.8,i
NS(=O)(=O)c1ccc(N2N=C(c3ccccc3)CC2c2ccc(F)cc2)cc1 (stereo not drawn),i,-7.74*,1.31,i,-10.4,6*
N#C[C@H]1C2OC2c2ccccc2N1C(=O)c1ccccc1 (stereo partly drawn),i,i,0.82,i,-7.7,i
CCn1nc(C)cc1-c1nnc(Sc2ncc([N+](=O)[O-])s2)n1C,i,i,-2.12,i,-26.4,11*
Oc1ccc(Cl)cc1C1=NNC(c2cccs2)C1 (stereo not drawn),20*,i,-0.87,i,6.2*,i
CCCCNC(=O)C1CC(c2c(Cl)cccc2Cl)=NO1 (stereo not drawn),i,i,-0.43,i,-8.6,i
NC1=NC[C@H](Cc2ccc(O)cc2)N1CCCCC1CCCCC1,i,i,-2.22,i,-24.7,i
CC(CCc1ccccc1)NC(=O)COC(=O)c1cc(NS(=O)(=O)c2ccc(Cl)c([N+](=O)[O-])c2)ccc1O (stereo not drawn),i,i,0.78,i,-15.2,6*
O=C(Nc1ccc(C(F)(F)F)cc1)N1CCN(c2ccnc3cc(Cl)ccc23)CC1,i,i,-0.43,i,-10.1,6*
C(=C\c1ccccc1)/CSc1nnc(-c2ccccc2)n1Cc1ccco1,i,i,-5.43*,i,-10.7,i
Cc1ccc(C(C)C)c(OCCN(C)C)c1,i,i,-0.23,i,6.6*,i
O=C(N/N=C/c1cccc(Br)c1)c1ccc(Cn2cc(Br)cn2)o1,i,-7.47*,0.62,i,-16.6,i
Cc1csc(SC(C)C(=O)Nc2ccccc2C)n1 (stereo not drawn),/,/,/,i,/,/

# Assay outcomes as filed in PubChem BioAssay.
